The source made the active and inactive calls. The rule behind the calls is not given here.
Columns and labels:
Format in all cases: cell-based
[1] = target: T1, Toll-like receptor 8 (Homo sapiens) (UniProt Q9NR97); test: Activation of human TLR8 transfected in HEK293 cells at 10 uM after 20 to 24 hrs by SEAP assay
T1 sequence (whole entry): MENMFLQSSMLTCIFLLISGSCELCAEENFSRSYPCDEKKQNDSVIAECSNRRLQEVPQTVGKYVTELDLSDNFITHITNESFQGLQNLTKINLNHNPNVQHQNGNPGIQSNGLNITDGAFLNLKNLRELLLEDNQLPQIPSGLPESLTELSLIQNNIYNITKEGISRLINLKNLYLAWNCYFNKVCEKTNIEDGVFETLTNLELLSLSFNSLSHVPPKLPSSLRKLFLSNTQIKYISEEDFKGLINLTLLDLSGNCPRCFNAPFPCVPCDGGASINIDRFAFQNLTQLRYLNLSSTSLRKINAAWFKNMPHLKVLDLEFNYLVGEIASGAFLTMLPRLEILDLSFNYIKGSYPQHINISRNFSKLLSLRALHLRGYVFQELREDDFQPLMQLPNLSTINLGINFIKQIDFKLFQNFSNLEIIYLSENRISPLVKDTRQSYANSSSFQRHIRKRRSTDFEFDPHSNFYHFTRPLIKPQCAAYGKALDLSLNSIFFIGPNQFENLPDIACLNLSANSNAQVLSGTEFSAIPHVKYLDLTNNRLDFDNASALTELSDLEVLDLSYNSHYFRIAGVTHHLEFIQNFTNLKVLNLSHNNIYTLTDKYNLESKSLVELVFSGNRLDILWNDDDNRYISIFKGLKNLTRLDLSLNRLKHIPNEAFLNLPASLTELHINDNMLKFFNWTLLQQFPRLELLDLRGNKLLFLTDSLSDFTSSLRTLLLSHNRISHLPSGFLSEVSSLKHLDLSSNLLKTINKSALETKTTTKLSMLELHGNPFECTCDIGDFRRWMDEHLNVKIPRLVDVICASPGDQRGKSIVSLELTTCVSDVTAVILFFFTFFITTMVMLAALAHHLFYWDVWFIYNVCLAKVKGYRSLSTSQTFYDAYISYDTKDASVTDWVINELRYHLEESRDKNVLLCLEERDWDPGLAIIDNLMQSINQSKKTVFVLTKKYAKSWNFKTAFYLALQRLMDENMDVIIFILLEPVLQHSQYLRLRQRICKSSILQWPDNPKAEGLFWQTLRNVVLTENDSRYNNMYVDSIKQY

[2] = target: Toll-like receptor 3 (Homo sapiens) (UniProt O15455); test: Activation of human TLR3 transfected in HEK293 cells at 10 uM after 20 to 24 hrs by SEAP assay
Sequence of Toll-like receptor 3 (Homo sapiens) (O15455 whole entry): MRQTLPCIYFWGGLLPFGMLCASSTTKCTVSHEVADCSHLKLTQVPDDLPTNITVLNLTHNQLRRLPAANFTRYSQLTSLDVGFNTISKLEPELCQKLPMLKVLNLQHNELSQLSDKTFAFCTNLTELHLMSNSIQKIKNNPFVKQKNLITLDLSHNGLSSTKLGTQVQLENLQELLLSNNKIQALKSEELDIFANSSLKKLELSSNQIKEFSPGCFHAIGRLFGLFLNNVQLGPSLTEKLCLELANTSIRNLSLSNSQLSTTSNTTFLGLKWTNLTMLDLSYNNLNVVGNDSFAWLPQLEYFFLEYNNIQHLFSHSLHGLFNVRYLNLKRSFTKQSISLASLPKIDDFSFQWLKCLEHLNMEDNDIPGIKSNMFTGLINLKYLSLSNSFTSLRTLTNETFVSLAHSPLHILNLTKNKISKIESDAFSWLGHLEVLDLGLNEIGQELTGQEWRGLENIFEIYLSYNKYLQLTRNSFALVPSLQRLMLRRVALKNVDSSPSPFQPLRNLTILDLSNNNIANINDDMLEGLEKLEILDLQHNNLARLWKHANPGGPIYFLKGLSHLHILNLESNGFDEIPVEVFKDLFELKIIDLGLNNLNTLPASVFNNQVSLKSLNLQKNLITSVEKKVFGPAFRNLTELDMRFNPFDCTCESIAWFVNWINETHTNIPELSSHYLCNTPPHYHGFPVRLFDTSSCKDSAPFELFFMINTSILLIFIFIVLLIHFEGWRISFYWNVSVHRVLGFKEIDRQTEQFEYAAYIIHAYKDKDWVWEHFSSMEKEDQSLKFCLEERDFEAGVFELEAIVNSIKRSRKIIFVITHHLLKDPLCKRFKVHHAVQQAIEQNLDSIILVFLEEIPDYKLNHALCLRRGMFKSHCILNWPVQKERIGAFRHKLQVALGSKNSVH

[3] = target: T2, Toll-like receptor 4 (Mus musculus) (UniProt Q9QUK6); test: Activation of TLR4-mediated type 1 IFN release in C57BL/6 mouse BMDC cells assessed as IP10 level after overnight incubation by ELISA
T2 sequence (whole entry): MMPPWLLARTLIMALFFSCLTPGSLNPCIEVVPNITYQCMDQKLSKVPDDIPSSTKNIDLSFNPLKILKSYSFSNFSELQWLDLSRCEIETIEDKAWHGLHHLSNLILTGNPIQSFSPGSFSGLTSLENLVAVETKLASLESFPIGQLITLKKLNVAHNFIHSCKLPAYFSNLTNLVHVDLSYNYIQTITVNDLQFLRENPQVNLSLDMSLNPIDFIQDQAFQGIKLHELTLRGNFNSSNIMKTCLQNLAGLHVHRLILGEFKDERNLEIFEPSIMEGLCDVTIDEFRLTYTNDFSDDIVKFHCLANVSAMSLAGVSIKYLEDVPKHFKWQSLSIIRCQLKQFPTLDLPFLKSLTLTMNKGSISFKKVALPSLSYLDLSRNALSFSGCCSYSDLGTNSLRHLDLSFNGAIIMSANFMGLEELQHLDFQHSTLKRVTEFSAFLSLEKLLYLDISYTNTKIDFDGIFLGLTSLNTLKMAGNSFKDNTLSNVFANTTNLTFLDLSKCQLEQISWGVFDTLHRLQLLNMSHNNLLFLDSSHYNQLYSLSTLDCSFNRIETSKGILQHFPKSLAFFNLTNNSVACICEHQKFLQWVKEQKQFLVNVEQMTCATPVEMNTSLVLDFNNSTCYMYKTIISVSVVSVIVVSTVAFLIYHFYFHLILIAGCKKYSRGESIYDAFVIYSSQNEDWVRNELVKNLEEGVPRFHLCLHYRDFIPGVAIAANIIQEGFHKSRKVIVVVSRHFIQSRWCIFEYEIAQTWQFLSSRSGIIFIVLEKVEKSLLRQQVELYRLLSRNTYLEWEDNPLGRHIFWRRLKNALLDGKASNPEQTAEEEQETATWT
How it was run: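 Wild-type BMDC incubated overnight with graded concentrations, 0.5% DMSO vehicle; IP-10 in supernatants by ELISA as surrogate of type I IFN. Mean ± SEM of triplicates; two independent experiments.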

Activity [1]: inactive
Activity [2]: inactive
Activity [3]: Dose-dependent effect
Compound: O=C(CSc1nc2c([nH]c3ccccc32)c(=O)n1-c1ccccc1)NC1CCCCC1

From ChEMBL document CHEMBL2384907, “Identification of substituted pyrimido[5,4-b]indoles as selective Toll-like receptor 4 ligands” (J Med Chem, 2013)
